# ChEMBL document CHEMBL5608238, “Discovery of Thiophene Derivatives as Potent, Orally Bioavailable, and Blood-Brain Barrier-Permeable Ebola Virus Entry Inhibitors” (J Med Chem, 2024)
# How the values were obtained:
# Ebolavirus [1] = test: Antiviral activity against EBOV Kikwit infected in HeLa cells; type: functional, organism-based; settings: Orthoebolavirus
# [2] = Cytotoxicity against african green monkey Vero E6 cells; type: toxicity, cell-based, Vero C1008; settings: chlorocebus sabaeus
# [3] = Selectivity index, ratio of CC50 for african green monkey Vero E6 cells to EC50 for EBOV infected in Vero E6 cells; type: toxicity, cell-based; settings: read-out: Ratio CC50/EC50
# Ebolavirus [4] = test: Antiviral activity against EBOV infected in HeLa cells; type: functional, organism-based; settings: Orthoebolavirus
# Ebolavirus [5] = test: Antiviral activity against EBOV-GP pseudotyped virus infected in Vero E6 cells preincubated with cells for 1 hr followed by viral addition and measured after 24 hrs by Steady-Glo microplate luminometer analysis; type: functional, organism-based; settings: Orthoebolavirus, Vero C1008
# In short: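 VeroE6 cells (2 × 10⁴/well) were treated with compound at 10 nM–10 μM for 1 h at 37 °C, then infected with 5000 TCID of EBOV Mayinga GP-pseudotyped rVSVΔG-luciferase. Luciferase was read by Steady-Glo after 24 h.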
# [6] = Selectivity index, ratio of CC50 for african green monkey Vero E6 cells to EC50 for EBOV-GP pseudotyped virus infected in Vero E6 cells; type: toxicity, cell-based; settings: read-out: Ratio CC50/EC50
# [7] = Selectivity index, ratio of CC50 for african green monkey Vero E6 cells to EC50 for wild type Zaire EBOV Mayinga 1976 infected in Vero E6 cells; type: toxicity, cell-based; settings: read-out: Ratio CC50/EC50
# [8] = AUClast in BALB/c mouse plasma at 10 mg/kg, ip measured upto 24 hrs by LC-MS/MS analysis; type: ADME, organism-based; settings: in vivo
# In short: (§1)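 Male BALB/c mice (8–12 weeks, 20–35 g) were given a single dose of test compound solution, either 10 mg/kg i.p. or 50 mg/kg p.o., at 10 mL/kg. Blood and then brain were taken from three mice per time point up to 24 h postdose. Plasma and brain levels were measured by LC–MS/MS, and parameters came from noncompartmental analysis.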
# [9] = AUClast in BALB/c mouse plasma at 50 mg/kg, po measured upto 24 hrs by LC-MS/MS analysis; type: ADME, organism-based; settings: in vivo; in short: as §1
# [10] = Drug concentration in BALB/c mouse plasma at 10 mg/kg, ip measured upto 24 hrs by LC-MS/MS analysis; type: ADME, organism-based; in short: as §1
# [11] = Drug concentration in BALB/c mouse plasma at 50 mg/kg, po measured upto 24 hrs by LC-MS/MS analysis; type: ADME, organism-based; in short: as §1
# [12] = Drug concentration in BALB/c mouse brain at 10 mg/kg, ip measured upto 24 hrs by LC-MS/MS analysis; type: ADME, organism-based; settings: read-out: Ct; in short: as §1
# [13] = Drug concentration in BALB/c mouse brain at 50 mg/kg, po measured upto 24 hrs by LC-MS/MS analysis; type: ADME, organism-based; settings: read-out: Ct; in short: as §1
# [14] = Toxicity in C57BL/6 mouse assessed as tolerability at 50 mg/kg, po measured after 4 days; type: organism-based; settings: in vivo, 96 h, time 4 day
# In short: (§2)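 Male and female C57BL/6 mice (3/sex/group) got a single oral gavage dose of 50, 100 or 250 mg/kg at 10 mL/kg, in 7.5% NMP, 7.5% Solutol HS-15, 25% PEG-400 and 60% RO water. Controls received vehicle. Clinical signs, body weight, percent weight gain and feed consumption were followed for 4 days, then survivors underwent euthanasia and gross pathology.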
# [15] = Toxicity in C57BL/6 mouse assessed as decrease in body weight gain at 100 mg/kg, po measured after 4 days; type: organism-based; settings: in vivo, 96 h, time 4 day; in short: as §2
# [16] = Toxicity in C57BL/6 mouse assessed as decrease in feed consumption at 100 mg/kg, po measured after 4 days; type: organism-based; settings: in vivo, 96 h, time 4 day; in short: as §2
# [17] = Toxicity in C57BL/6 mouse assessed as mortality at 250 mg/kg, po measured after 4 days; type: organism-based; settings: in vivo, 96 h, time 4 day; in short: as §2
# [18] = AUClast in BALB/c mouse brain at 10 mg/kg, ip measured upto 24 hrs by LC-MS/MS analysis; type: ADME, organism-based; settings: in vivo; in short: as §1
# [19] = AUClast in BALB/c mouse brain at 50 mg/kg, po measured upto 24 hrs by LC-MS/MS analysis; type: ADME, organism-based; settings: in vivo; in short: as §1
# [20] = Tmax in BALB/c mouse plasma at 10 mg/kg, ip measured upto 24 hrs by LC-MS/MS analysis; type: ADME, organism-based; settings: in vivo; in short: as §1
# [21] = Tmax in BALB/c mouse plasma at 50 mg/kg, po measured upto 24 hrs by LC-MS/MS analysis; type: ADME, organism-based; settings: in vivo; in short: as §1
# [22] = Cmax in BALB/c mouse plasma at 50 mg/kg, po measured upto 24 hrs by LC-MS/MS analysis; type: ADME, organism-based; settings: in vivo; in short: as §1
# [23] = Tmax in BALB/c mouse brain at 10 mg/kg, ip measured upto 24 hrs by LC-MS/MS analysis; type: ADME, organism-based; settings: in vivo; in short: as §1
# [24] = Tmax in BALB/c mouse brain at 50 mg/kg, po measured upto 24 hrs by LC-MS/MS analysis; type: ADME, organism-based; settings: in vivo; in short: as §1
# [25] = Cmax in BALB/c mouse brain at 50 mg/kg, po measured upto 24 hrs by LC-MS/MS analysis; type: ADME, organism-based; settings: in vivo; in short: as §1
# Ebolavirus [26] = test: Antiviral activity against EBOV Zaire Kikwit infected in Huh-7 cells incubated for 48 to 72 hrs; type: functional, organism-based; settings: Orthoebolavirus
# Ebolavirus [27] = test: Antiviral activity against eGFP-EBOV infected in Vero E6 cells incubated for 48 hrs by spectrofluorometer assay; type: functional, organism-based; settings: Orthoebolavirus, Vero C1008, 48 h
smiles,measurement,setting,value
Nc1ncnc2c([C@@H]3N[C@H](CO)[C@@H](O)[C@H]3O)c[nH]c12,EC50,Ebolavirus [1],11.8 µM
NC(=O)c1nc(F)c[nH]c1=O,CC50,[2],> 1000 µM
same,selectivity ratio,[3],14.9
CCC(CC)COC(=O)[C@H](C)N[P@](=O)(OC[C@H]1O[C@@](C#N)(c2ccc3c(N)ncnn23)[C@H](O)[C@@H]1O)Oc1ccccc1,EC50,Ebolavirus [4],0.14 µM
O=C(NCCc1ccccc1)c1ccc(-c2cccc(OC3CCNCC3)c2)s1,EC50,Ebolavirus [5],5.3 µM
O=C(Nc1ccccc1)c1ccc(-c2cccc(OC3CCNCC3)c2)s1,selectivity ratio,[6],4.7
same,selectivity ratio,[7],113
O=C(Nc1ccccc1)c1ccc(-c2ccc(OC3CCNCC3)cc2)s1,AUClast,[8],2973.11 ng·h/mL
same,AUClast,[9],8610.24 ng·h/mL
same,concentration at 24 h,[10],2740 nM
same,concentration at 24 h,[11],2040 nM
same,concentration at 24 h,[12],4430 nM
same,concentration at 24 h,[13],14800 nM
same,Activity,[14],Non-Toxic
same,Activity,[15],Toxic
same,Activity,[16],Toxic
same,Activity,[17],Toxic
same,AUClast,[18],25429.34 ng·h/mL
same,AUClast,[19],97086.13 ng·h/mL
O=C(Nc1ccccc1)c1ccc(-c2ccccc2OC2CCNCC2)s1,Tmax,[20],0.25 h
same,Tmax,[21],1 h
same,Cmax,[22],112.31 ng/mL
same,AUClast,[8],271.74 ng·h/mL
same,AUClast,[9],541.78 ng·h/mL
same,concentration at 24 h,[10],320 nM
same,concentration at 24 h,[11],290 nM
same,concentration at 24 h,[12],330 nM
same,concentration at 24 h,[13],810 nM
same,Tmax,[23],2 h
same,Tmax,[24],6 h
same,Cmax,[25],316.7 ng/mL
same,AUClast,[18],600.09 ng·h/mL
same,AUClast,[19],3341.42 ng·h/mL
CC(C)C(=O)OC[C@H]1O[C@@](C#N)(c2ccc3c(N)ncnn23)[C@H](O)[C@@H]1O [OBELDESIVIR],EC50,Ebolavirus [26],4.16 µM
CN(C)CCOc1ccc(/C(=C(/CCCl)c2ccccc2)c2ccccc2)cc1 [TOREMIFENE],IC50,Ebolavirus [27],0.162 µM
